Hits are enriched below; roughly 5.4% of the tested compounds scored in any of these assays.
Cav32 inh: Cav3.2 calcium influx blockers – cell-based, Fluo-4 calcium fluorescence, FDSS, MLSMR library, primary screen; AID 449739, 2010; 4% of 100,000 active; Voltage-dependent T-type calcium channel subunit alpha-1H (Homo sapiens), O95180; B-score at 10 µM; Cav3.2-expressing cells; hits give low values;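 active = single-dose well whose peak fluorescence ratio is a statistical outlier from its plate by either plate-standardised score or position-corrected B-score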
EphB4 ephrin blk: EphB4-ephrin-B2 interaction antagonists, primary screen, biochemical, TNYL-RAW peptide probe, fluorescence polarization; Ephrin type-B receptor 4 (Homo sapiens), P54760; 0.15% of 97,000 active; inhibition, % at 7 µM; AID 720, 2007; EphB4 LBD / TNYL-RAW-Alexa532 peptide;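 active = inhibition above the screen-wide mean inhibition plus 3 SD, cut at about 15% in these data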;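 note: 0% = DMSO wells and 100% = excess unlabeled TNYL-RAW peptide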
HIV Rev-RRE inh: HIV-1 Rev-RRE binding inhibitors, primary screen, biochemical, FRET, protein-RNA interaction. P05866. Rev peptide-RRE RNA binding. inhibition, % at 8 µM. 0.79% of 97,000 active. AID 704, 2007;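 active = inhibition above the screen-wide mean plus 3 SD, cut at about 35% in these data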;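 note: 0% = median DMSO wells and 100% = median Neomycin B control wells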
Target sequence (P05866 whole entry, looked up): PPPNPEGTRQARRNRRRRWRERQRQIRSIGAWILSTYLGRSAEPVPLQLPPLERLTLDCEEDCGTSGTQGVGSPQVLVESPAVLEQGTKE
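Probe or stimulus: fluorescein-Rev peptide as binding partner; assay system: Cy5-tagged RRE RNA duplex with fluorescein-tagged Rev peptide; timing: 5 min compound–RNA preincubation, then 15 min with peptide, 25 °C; medium: HEPES pH 7.5 buffer with KCl, MgCl2, NaCl and EDTA; signal: fluorescein-to-Cy5 FRET, 480 nm excitation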
hDAT+cocaine: changed hDAT dopamine uptake under cocaine IC80, either direction, primary screen, cocaine antagonist project, cell-based, LLC-PK1 hDAT, [14C]-dopamine uptake, MLSMR; Sodium-dependent dopamine transporter (Homo sapiens), Q01959; LLC-PK1 hDAT cells, [14C]-dopamine uptake with cocaine IC80; actives deviate in either direction; B-score at 10 µM; 1.3% of 110,000 active; AID 449768, 2010;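 active = Z score or B-score, a plate-position-corrected score, falls beyond the plate's 99.7% confidence bounds, in either direction; inactive = both scores lie inside the 99.7% bounds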;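 note: scored against the spread of the other compound wells on the same plate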
* hit, by the source's call; . = no result given; [ ] = another dose, or the depositor's remark.

SMILES	Cav32 inh	EphB4 ephrin blk	HIV Rev-RRE inh	hDAT+cocaine
CCCCC1(C)Nc2ccccc2-c2nc3ccccc3n21 (stereo unspecified)	-4.9*	0.1	11.0	0.44
Cc1cccc(NS(=O)(=O)c2cccc3nsnc23)c1	-1.04	3.2	7.8	0.0232
COC(=O)C1=C(C)N=C2SC(C)C(=O)N2C1c1ccc(C(=O)OC)cc1 (stereo unspecified)	-4.6*	-3.2	-1.5	0.466
Cc1cc(C2C(C#N)=C(N)SC(N)=C2C#N)c(C)s1	.	-4.7	83.3*[fluorescence artefact?]	.
COc1ccccc1N/C(=N/S(=O)(=O)c1ccc(C)cc1)c1ccc(Cl)cc1	-3.79*	-7.1	14.2	0.00298
CN(Cc1ccccc1)C(NC(=O)c1ccccc1)C(Cl)(Cl)Cl (stereo unspecified)	-5.69*	-0.9	6.5	-0.677
CCC(C)[C@H](NC(=O)OC(C)(C)C)C(=O)N/N=C/C1=Cc2ccccc2OC1 (stereo partly specified)	-5.35*	-5.7	6.0	-0.0465
COCC(O)CSc1nc(C)[nH]c1[N+](=O)[O-] (stereo unspecified)	1.28	-0.2	7.7	-0.892
Cc1cccc(NC(=S)NNC(=O)c2nn(C)cc2Cl)c1	0.736	8.1	6.2	-1.04
O=C(Nc1nnc(-c2cccs2)o1)c1cccc(Oc2ccccc2)c1	-8.33*	9.2	6.0	0.083
CC(=O)c1sc(NC(=O)C2(F)C(F)(F)C(F)(F)C(F)(F)C(F)(F)C2(F)F)nc1C	-4.01*	.	.	-2.18
O=C(CSCc1cnn(-c2ccccc2)c1-n1cccc1)N1CCN(Cc2ccccc2)CC1	-4.21	-7.9	1.2	1.81
COc1ccc(NC(=O)CSc2nc3ccccc3c(=O)n2CCCN2CCCCC2)c(OC)c1	-0.228	-3.4	10.2	1.39
COc1ccccc1N1CCN(C(=O)c2cc(-c3ccc(C)cc3)on2)CC1	-4.18*	9.0	5.8	1.82
CCOC(=O)c1nnn(-c2nonc2N)c1CN(CC)c1ccccc1	-4.78*	-2.1	7.2	-1.06
O=C1c2ccccc2C(=O)c2c1oc(C(F)(F)F)c2C(=O)c1ccccc1	.	4.3	15.6	-0.867
COc1ccc(S(=O)(=O)Nc2ccccc2C(=O)NC(C)C)cc1OC	0.0888	.	.	0.339
CCn1c(=O)c(C(=O)NCc2cccnc2)c(O)c2ccccc21	-0.0255	-0.3	4.8	-8.39*
O=C(NCc1ccccc1)N1CCN(c2ccc(Cl)c(Cl)c2)CC1	-5.21*	-0.9	-3.1	-0.507
CCOCCCn1c(=N)c(C(=O)NCCN2CCOCC2)cc2c(=O)n3cccc(C)c3nc21	.	-5.8	9.9	.
COc1ccccc1N(C(=O)CNS(=O)(=O)c1ccccc1)C(C(=O)NCc1ccco1)C(C)C (stereo unspecified)	-0.023	-2.6	4.3	0.573
COc1cccc(-c2cc(C(F)(F)F)c3c(N)c(C#N)sc3n2)c1	.	3.3	28.9	.
CCCCNC(=O)C1=C(N)C(C(=O)Nc2ccc(C)c(S(=O)(=O)N3CCCCC3)c2)SC1=Nc1ccc(C)cc1C (stereo unspecified)	.	0.1	-0.1	.
CCCCCCCCOc1ccc(C2OC34CCCCC3C(C#N)(C#N)C2(C#N)C(=N)O4)cc1 (stereo unspecified)	-1.65	3.9	42.9*	0.275
Cc1ccc(-c2cc(C(F)F)nc(NCc3cccnc3)n2)cc1	-4.4*	0.2	5.1	-0.117
SMILES	Cav32 inh	EphB4 ephrin blk	HIV Rev-RRE inh	hDAT+cocaine
Cc1ccc(S(=O)(=O)Nc2c(C)n(C)n(-c3ccccc3)c2=O)cc1	-0.227	1.6	13.4	-0.672
COc1ccc(CNCCC(c2ccc(OC(C)C)cc2)C(C)C)cc1OC (stereo unspecified)	-3.67*	0.7	16.2	1.44
CCC1(c2cccc(Cl)c2)NC(=O)N(Cc2cc(C(=O)OC)c(C)o2)C1=O (stereo unspecified)	-5.54*	-6.6	3.6	1.2
CC1(C)CC(=O)C2=C(C1)Nc1ccccc1N=C2	-0.506	-2.5	44.7*	-0.266
COCCn1c(C)cc(C(=O)COC(=O)c2c(C)nn(Cc3ccccc3)c2C)c1C	-5.91*	-8.8	-3.1	0.794
COc1cccc(N(C(=O)c2cccs2)c2nc3ccccc3s2)c1	-0.391	10.4	3.1	-1.1
COc1ccc(-n2c(NC(=O)c3ccco3)c(C#N)c3nc4ccccc4nc32)cc1	-3.16	-0.8	37.0*	-0.143
CCCCN(C(=O)CSc1nnc(Nc2ccc(C)c(C)c2)s1)c1c(N)n(Cc2ccccc2)c(=O)[nH]c1=O	-5.31*	0.3	10.2	0.287

Screening results as filed in PubChem.
